Assay results as given in the EternaBench riboswitch data.

Tested on: MS2 coat protein
Test: apparent Kd, MS2 coat protein; higher = weaker binding; RNA-MaP array; FMN 200 µM where present
In short: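 Each design was made on Illumina sequencing-chip clusters by stalled E. coli RNA polymerase and titrated with SNAP-549-labelled MS2 coat protein from 0.7 or 1.5 nM, doubling to 3 µM, in the absence and then the presence of constant ligand. The buffer was 100 mM Tris-HCl pH 7.5, 80 mM KCl, 4 mM MgCl2, BSA, DTT, yeast tRNA and Tween-20. The apparent Kd is the median of filtered per-cluster fits of binding curves, with green signal normalised to red-channel RNA signal and control-cluster median Fmax.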

[1] = designed as: OFF switch for flavin mononucleotide, no ligand
[2] = ligand present: flavin mononucleotide, designed as: OFF switch for flavin mononucleotide
[3] = designed as: ON switch for flavin mononucleotide, no ligand
[4] = ligand present: flavin mononucleotide, designed as: ON switch for flavin mononucleotide

| Sequence | apparent Kd [1] | apparent Kd [2] | apparent Kd [3] | apparent Kd [4] |
| --- | --- | --- | --- | --- |
| GUUUCACAUGAGGAUCACCCAUGUGAGGAUAUAGAUUUGUUAACCGUAGUUAAUAGAUCUAGAAGGCGCGUGAU | 60.7 nM | 66.1 nM |  |  |
| UUCAGCGAUCAAGGAUAUCUAUAAACAUGAGGACAUGAGGAUCACCCAUGUUGAUCACCCAUGUAGGAGAAGGUGAACAUGAGG |  |  | 81.8 nM | 29.8 nM |
| AUUAUUGACGAAGGAUAUGGAUACAUGAGGAUCACCCAUGUAUAUUUUGUGAUCAUAUUUAUGAUCCAGAAGGUCGUUGUUUAU | 37.3 nM | 113 nM |  |  |
| AUACUUAAUGAAGGAUAUCUUAGCAUAAACCUGAGAGAAGGUCAUUAUUACAUGAGGAUCACCCAUGUUGUGGUUAAUGGGUAA | 264 nM | 327 nM |  |  |
| UGAUACUAAGAGAAGGUACAAACUACAUAUUACAUACAUGAGGAUCACCCAUGUUGGUGAAUAAGUAAGGAUAUUUUACUAUAU | 15.4 nM | 12.4 nM |  |  |
| ACUUGUUAUUUAAUCAUUGAAUUGUAGGAUAUACUUACAUGAGGAUCACCCAUGUUAACAUGGAUGUAGAAGGACAUCUCAUUU | 98.9 nM | 55.1 nM |  |  |
| AUCGGGAUUACAUGAGGAUCACCCAUGUCAGAACGGGUAGUUAGAAGGUGCCAUUAGGGAGAGGGUAAGGAUAUAAUUUUUGGC |  |  | 14.6 nM | 12.8 nM |
| GUGUGAUUAAGAGGAUAUAUACAACAUGAGGAUCACCCAUGUACCCGUGUAGUAGAAGGUUUGUUUUUAUAUAAUAUUAUAUUU |  |  | 26.5 nM | 21.9 nM |
| AAAGCACGAGGAUAUACAUGAGGAUCACCCAUGUAUAACCAAAAAAAAAGAUCCUCAUGUAGAAGGCGUGCAAA | 18.9 nM | 16.8 nM |  |  |
| AUGAGUAAAGCAGGAUAUCUAUUGACUCUGUAACAUGAGGAUCACCCAUGUAGAGAAGGGCUAAUUCUUACUCUUCGGAGUUGA | 10.2 nM | 11.7 nM |  |  |
| ACUGACAUGAGGAUCACCCAUGUCUUGGAUAGGCCAAAUUCACAGGAUAUGCAUGAGGACAGCGUGCAGAAGGGUGAUGCAAUG |  |  | 54.6 nM | 25.5 nM |
| GAAUUCGCAUGAGGAUAUGCACUCAUUUCAUGUGCAGAAGGUAUUUCAUUAGACAUGAGGAUCACCCAUGUAUUGGUCAAUAAC |  |  | 19.1 nM | 16.1 nM |
| GUGCCUUGGGAGAAGGUUAUUGGCAAAGCUAUUAAAGGAUAUUCAUACCGGAAACGGACAUGAGGAUCACCCAUGUGGCACAAA |  |  | 752 nM | 208 nM |
| GUAAAACAAACUAACAUGAGGAUCACCCAUGUGAGGAGGCUCAGAAGGGCGUGGAAAAUUUCCUCGCAGGAUAUGAACCUCAUU |  |  | 70.8 nM | 9.66 nM |
| GGCUUCUUCACAGGAUAUGGUUUUUUAAGUAUACAUGAGGAUCACCCAUGUCCAGAAGGGUGAGGGUCCGGCGUACAGUGUCGG |  |  | 645 nM | 30.4 nM |
| AUAAUGUGAGGAUAUACAUGAGGAUCACCCAUGUAAUUAAAUCGGAGAGCCACAUUUCGUAGAAGGUACAUUUA | 20.7 nM | 22.6 nM |  |  |
| AAUAAACUCACAGGAUAUAGCAUAAGUCGCGUGAACUUACAGGCGACUAUGCUAGAAGGGUGACCACAUGAGGAUCACCCAUGU |  |  | 805 nM | 158 nM |
| GGAUGUCUGGAGGAUAUACAGACUAUUAGAUCAGUAGAAGGUCAGACAUGAGGAUCACCCAUGUUAGUGUAUCC | 52 nM | 473 nM |  |  |
| GGAUAUAACGUAGGAUAUCUGAGAAAUAGAUGAAGAGAAGGACGACAUGAGGAUCACCCAUGUGAUCUAUCAAUAUUAUACAUG | 452 nM | 749 nM |  |  |
| UGAAAUCAUGUAGGAUAUGCAUGGCGAAGCUGCGCAGAAGGACAUGAGGAUCACCCAUGUUAUAGCUACCCAGUUCGGUGGCAA | 37.3 nM | 171 nM |  |  |
| UUUUUAUUUGUAGGAUAUGGAGACAUGAGGAUCACCCAUGUAUGAUAAGAUAAAUUAUGAUGUGGCCAGAAGGAUAUUAUUUUU |  |  | 87.1 nM | 119 nM |
| CUUUUGUGAGGAUAUCAGUAGUAAAUUAAUAAAAUUACUACUGAGAAGGCACAUGAGGAUCACCCAUGUUCCUC | 42.6 nM | 285 nM |  |  |
| UGUUACUAGUAAGGAUAUACUUGCGAUAAGCUUGUAGAAGGUACAGUCUUUUGUAUAACAUGUUUACAUGAGGAUCACCCAUGU |  |  | 9.71 nM | 8.78 nM |
| GCCAUCGCAUGAGGAUAUGCUCCGGUUUCCGGAGCAGAAGGCAUGUCAUAAGACAUGAGGAUCACCCAUGUAGUUAAGAUGGCA |  |  | 715 nM | 33.6 nM |
| GCGCUUAUACAGAAGGCCAUAUACAUGAGGAUCACCCAUGUCGAAUCUUGGAGGAUAUGUUAUUAAUUACACGCAGAUGAGCGC |  |  | 15.8 nM | 6.19 nM |
| AAUAUAGAAGGAUAUGCAGCCGUGAGCCAUAGAGGAGACGAACAUGAGGAUCACCCAUGUAGAAGGUCUCGAUU | 13.1 nM | 12.4 nM |  |  |
| AAUUGACCUGUCAGGAUAUAGAGGGAGACUUACAUCUAGAAGGGACAUGAGGAUCACCCAUGUCAGUUGAGACA | 19.8 nM | 22.6 nM |  |  |
| AGAAAACAUGAGGAUCACCCAUGUGAGGAUAUCGAUGUCCAAGGCCGGGUGCGGGACUCGAGAAGGCACUUGGA | 76.9 nM | 32.3 nM |  |  |

| Sequence | apparent Kd [1] | apparent Kd [2] | apparent Kd [3] | apparent Kd [4] |
| --- | --- | --- | --- | --- |
| UUCGUGCAGCUUAGCUGUACGCGUACAUGAGGAUCACCCAUGUAGGAUAUGGUAGGCUUUGCUUACUAGAAGGAUAGUGUGAUC | 215 nM | 70.5 nM |  |  |
| CUUUUGUGAGGAUAUUAGUAGUAAAAAAAUAAAAUUACUACUGAGAAGGCACAUGAGGAUCACCCAUGUUUCUC | 28.2 nM | 115 nM |  |  |
| CCAUGUUAGCAGGAUAUGCUAUUAAUCUUUUAUGCAGAAGGGCUUACAUGAGGAUCACCCAUGUAUUAAGUCUU | 11.3 nM | 19.5 nM |  |  |
| UGACGGAGCUGAGGAUAUUACAUGAGGAUCACCCAUGUAAGUCUCCAGGAAACUGGAGACAAAUGUAAGAAGGCAGCUCCGUCA | 18.7 nM | 27.9 nM |  |  |
| GUUAUUUAUGUAGGAUAUGCGAGGCGAGCCUAAGCAGAAGGACAUGAGGAUCACCCAUGUAUUGCGGUUUGUGUUCAGAUCGCU | 27.3 nM | 84.9 nM |  |  |
| GUCAGCUCGUGAGGAUAUACAACACUGCUUCGGCAGUGUAUUAAGAUCACAUGAGGAUCACCCAUGUAGAAGGUACGAGCUGAU | 8.56 nM | 82.9 nM |  |  |
| AUAAUGUAAGGAUAUCAGUCGACUAGCUGCGGCUAGUCGACUGAGAAGGUACAUGAGGAUCACCCAUGUGUUUC | 40.9 nM | 183 nM |  |  |
| UAUUACAGAUAAGGAUAUUGACAUGAGGAUCACCCAUGUAUUUGGGAAUGUUUACUGAAUUCUUACGAGAAGGUAUACGUACUU | 128 nM | 98.7 nM |  |  |
| UACCUACAUGAGGAUCACCCAUGUCAGGAUAUGUGCUGAGACGACAUCGACUUUCAGCGUAGAAGGGACCAGGG | 24.4 nM | 46.5 nM |  |  |
| GCUGUCGCGUGAGGAUAUGGUCAGCUUUGCUGACCAGAAGGCAUGUCAAUAGACAUGAGGAUCACCCAUGUGGUUAGGGCGGCU |  |  | 1070 nM | 136 nM |
| UUUUCACAUGAGGAUCACCCAUGUGAGGAUAUGGAGCGCGACCGCGCGGUCGCGUACACCAGAAGGCGCAUGAU | 30.5 nM | 36.6 nM |  |  |
| ACGCGAUGGGAGAAGGUACUUUAAAAUAUUUUCACAUGAGGAUCACCCAUGUAAGGAUAUCCCAUCGUUAAAUAUUAUACAGCA | 6.49 nM | 5.24 nM |  |  |
| UUACUCAUGUAAGGAUAUGCAGCCGUUUCGGCUGCAGAAGGUACUAUAAUACAUGAGGAUCACCCAUGUCUUUUUAAUUUAGAU |  |  | 195 nM | 77 nM |
| AAUUGAGAGCAGGAUAUAUUCCUGAUGUAUGAAGUAGAAGGGCUCACAUGAGGAUCACCCAUGUGAUCCUGAAU | 16.1 nM | 18 nM |  |  |
| CGCUGUUGCGCAGGAUAUGCAUUGGAUUACAAUGCAGAAGGGCGAUUACAUGAGGAUCACCCAUGUGUAGACAGUGAAGAAGAG |  |  | 300 nM | 37.2 nM |
| AACCAGUUGGUAGGAUAUGGUGCAGUGCCCGUACCAGAAGGACCAACAUGAGGAUCACCCAUGUUGGAAAGUCAACAUUAAUGA | 6.32 nM | 11.8 nM |  |  |
| AUAUGAUAGAUAGGAUAUACAGAUGAAUAAUAAGUAGAAGGAUCAAAUGGGAAUUAUACAUGAGGAUCACCCAUGUUUUUGGAU |  |  | 50.1 nM | 32.1 nM |
| GUACUGUAGUGAGGAUAUACGAGUACGAUAGUACGGCGAUCCAAUUAUACAUGAGGAUCACCCAUGUAGAAGGCACUUCAGUAC | 9.93 nM | 41.1 nM |  |  |
| UUUUAACAUGAGGAUCACCCAUGUGAGGAUAUCGUUUUUUAUAUUAAUAUUAAUAAAACGAGAAGGCACAUUUU | 137 nM | 150 nM |  |  |
| GUUCUUCCUGUGAGGAUAUCCAUGUGUCGGUUUGUGGAGAAGGUACAUGAGGAUCACCCAUGUCACCCGCGUUA | 14.7 nM | 17.7 nM |  |  |
| AUAUAUAAUAAGAAGGUGCCAGCGAGAGCUGCACAUGAGGAUCACCCAUGUUGUCGGUGACGACGCAAGGAUAUUAUUAUAUAU |  |  | 56.8 nM | 18.5 nM |
| UAAUAAUAAUAAUAAUGGACGAUACAUGAGGAUCACCCAUGUAAGGAUAUGCAGUGGAAUACACUGCAGAAGGUACAUACGUCC | 15.7 nM | 23 nM |  |  |
| UGAGCGACCACAGGAUAUGCUUGAGAAGACCGAGCAGAAGGGUGGAAGAGCGUGCAGUGACAUGAGGAUCACCCAUGUGGUUGG |  |  | 173 nM | 170 nM |
| CGGGAAGUCGUAGGAUAUGGUGAUGUACAUGAGGAUCACCCAUGUCCGUCUUCUCUCACAAGAUGCCAGAAGGACGACCUCCGG |  |  | 770 nM | 97.8 nM |
| UCUGGUCGAGGAUAUACGUGACGUGCUUCGGCACGAGGUCUACAUGAGGAUCACCCAUGUAGAAGGCGACCAGA | 17.1 nM | 48 nM |  |  |
| GAAGCACGCACAGGAUAUCCGGCGGCGCUCGUCGGAGAAGGGUGACAUGAGGAUCACCCAUGUACGUGCAACUCAGUUUGAGAG |  |  | 21.5 nM | 13.9 nM |
| AGUAAGAUGCAGAAGGUGUCAGCGAGAGCUGCGACAUGAGGAUCACCCAUGUACAAGUGAGUGUACAAGGAUAUGCAUCUUACA |  |  | 192 nM | 24 nM |
